Reference: ChEMBL document CHEMBL1134644 (J Med Chem, 2001)
pKi: −log10 of the molar value.

What was measured:
[1] = target: T1, Adenosine receptor A3 (Rattus norvegicus, UniProt P28647); assay: Binding affinity at rat adenosine A3 receptor in CHO cells; assay type: cell-based
T1 sequence (P28647 whole entry): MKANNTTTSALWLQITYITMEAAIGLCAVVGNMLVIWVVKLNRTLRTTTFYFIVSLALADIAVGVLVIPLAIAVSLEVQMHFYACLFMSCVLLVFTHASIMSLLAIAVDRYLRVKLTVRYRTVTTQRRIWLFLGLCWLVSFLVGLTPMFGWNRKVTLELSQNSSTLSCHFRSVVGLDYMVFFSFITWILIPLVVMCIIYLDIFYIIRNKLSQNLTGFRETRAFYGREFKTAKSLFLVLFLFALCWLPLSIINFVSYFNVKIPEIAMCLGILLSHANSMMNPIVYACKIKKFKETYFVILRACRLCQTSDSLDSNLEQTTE

[2] = target: T2, Adenosine receptor A1 (Rattus norvegicus, UniProt P25099); assay: Binding affinity at rat brain Adenosine A1 receptor
T2 sequence (P25099 whole entry): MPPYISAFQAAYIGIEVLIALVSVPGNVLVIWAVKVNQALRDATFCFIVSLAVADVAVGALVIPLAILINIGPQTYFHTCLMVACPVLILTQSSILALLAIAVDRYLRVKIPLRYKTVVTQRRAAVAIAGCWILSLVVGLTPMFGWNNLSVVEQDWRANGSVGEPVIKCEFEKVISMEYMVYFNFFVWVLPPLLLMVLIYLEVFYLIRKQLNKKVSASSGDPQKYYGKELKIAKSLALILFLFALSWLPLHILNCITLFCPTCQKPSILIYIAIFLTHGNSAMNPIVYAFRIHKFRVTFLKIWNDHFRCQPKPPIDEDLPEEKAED
How it was run: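 Rat cerebral cortex membranes labelled with [3H]R-PIA. Adenosine deaminase 3 units/mL present during membrane preparation, during a 30 min preincubation at 30 °C and during incubation. Filtration on GF/B filters. At least five competitor concentrations spanning 3 log units. […] Three independent experiments in duplicate.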

[3] = target: Adenosine receptor A3 (Homo sapiens, UniProt P0DMS8, H272E); assay: Binding affinity at Mutant (H272E) human adenosine A3 receptor expressed in COS-7 cells; assay type: cell-based
[4] = target: T3, Adenosine receptor A3 (Homo sapiens, UniProt P0DMS8); assay: Binding affinity at wild-type Adenosine A3 receptor expressed in COS-7 cells; assay type: cell-based
T3 sequence (P0DMS8 whole entry): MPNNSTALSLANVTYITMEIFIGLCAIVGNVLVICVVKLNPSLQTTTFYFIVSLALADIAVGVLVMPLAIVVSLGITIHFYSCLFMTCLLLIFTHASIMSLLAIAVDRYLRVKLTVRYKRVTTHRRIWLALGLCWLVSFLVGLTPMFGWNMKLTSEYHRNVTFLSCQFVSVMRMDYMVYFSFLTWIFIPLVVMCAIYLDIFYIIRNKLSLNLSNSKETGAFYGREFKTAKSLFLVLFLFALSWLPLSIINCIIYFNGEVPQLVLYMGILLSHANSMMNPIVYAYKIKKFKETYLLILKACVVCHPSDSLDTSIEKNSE

[5] = target: T1, Adenosine receptor A3; assay: Binding affinity at rat adenosine A3 receptor in RBL-2H3 cells; assay type: cell-based
How it was run: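 Rat A3 receptors endogenously expressed in RBL-2H3 cells; displacement of [125I]AB-MECA at 1 nM in 50 mM Tris, 10 mM Mg2+, 1 mM EDTA, pH 8.0. Nonspecific binding defined with 100 μM R-PIA. Filtration on GF/B filters. At least five competitor concentrations. IC50 by nonlinear regression, converted to Ki by Cheng–Prusoff (Kd 1.46 nM). Three independent experiments in duplicate.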

Sequence of Adenosine receptor A3 (Homo sapiens, UniProt P0DMS8, H272E) (P0DMS8 whole entry H272E): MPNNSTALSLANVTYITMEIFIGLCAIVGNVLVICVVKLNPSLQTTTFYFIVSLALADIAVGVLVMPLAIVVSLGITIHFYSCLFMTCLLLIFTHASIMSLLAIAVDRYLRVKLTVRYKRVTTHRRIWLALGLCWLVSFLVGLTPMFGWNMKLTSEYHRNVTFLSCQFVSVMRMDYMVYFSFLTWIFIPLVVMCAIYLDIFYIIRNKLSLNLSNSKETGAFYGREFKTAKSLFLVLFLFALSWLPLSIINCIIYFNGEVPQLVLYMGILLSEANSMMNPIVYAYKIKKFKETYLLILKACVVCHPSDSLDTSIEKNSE

| Structure (SMILES) | pKi [1] | pKi [2] | pKi [3] | pKi [4] | pKi [5] |
| --- | --- | --- | --- | --- | --- |
| NCCNC(=O)[C@H]1O[C@@H](n2cnc3c(N)ncnc32)[C@H](O)[C@@H]1O | 4.83 | < 5.00 | – | – | – |
| N[C@H]1[C@@H](O)[C@H](n2cnc3c(NCc4cccc(I)c4)ncnc32)O[C@@H]1CO | – | 5.09 | 6.49 | 6.06 | – |
| N[C@@H]1[C@@H](O)[C@H](n2cnc3c(NC4CCCC4)ncnc32)O[C@@H]1CO | – | < 5.00 | 9.72 | 9.27 | < 5.00 |
| Nc1ncnc2c1ncn2[C@@H]1O[C@H](CO)[C@@H](O)[C@H]1N | – | < 5.00 | 6.52 | 3.00 | < 5.00 |
| Nc1nc(Cl)nc2c1ncn2[C@@H]1O[C@H](CO)[C@@H](O)[C@H]1O | – | – | 4.94 | 6.19 | – |
| NC[C@H]1O[C@@H](n2cnc3c(N)ncnc32)[C@H](O)[C@@H]1O | – | < 5.00 | 6.37 | 3.00 | < 5.00 |
| Nc1ncnc2c1ncn2[C@@H]1O[C@H](CO)[C@@H](N)[C@H]1O | – | < 5.00 | 7.12 | 6.35 | 4.08 |
| N=C(N)N[C@H]1[C@@H](O)[C@H](n2cnc3c(N)ncnc32)O[C@@H]1CO | – | < 5.00 | 7.48 | 6.89 | – |
| CNC(=O)[C@@H]1C[C@H](N)[C@H](n2cnc3c(NCc4cccc(I)c4)nc(Cl)nc32)O1 | 5.47 | 5.17 | 8.64 | 8.34 | – |
| Nc1nc2ccc(Cl)cc2c2nc(-c3ccco3)nn12 [CGS-15943] | – | – | 5.49 | 6.60 | – |
